Results as given in ChEMBL document CHEMBL1933016, “Hydroxycoumarins as selective MAO-B inhibitors” (Bioorg Med Chem Lett, 2012).

Assays:
[1] = organism: Homo sapiens; assay: Selectivity index, ratio of IC50 for human recombinant MAOA to IC50 for human recombinant MAOB
Summary of the method: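 The index is IC50(MAO-A)/IC50(MAO-B) from the fluorimetric Amplex Red/p-tyramine assay on recombinant human isoforms.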

[2] = biological target: T1, Amine oxidase [flavin-containing] B (Homo sapiens, UniProt P27338); assay: Inhibition of human recombinant MAOB expressed in baculovirus-infected BTI insect cells assessed as using transformed p-tyramine after 15 mins by fluorimetric assay; type: single protein
T1 sequence (P27338 whole entry): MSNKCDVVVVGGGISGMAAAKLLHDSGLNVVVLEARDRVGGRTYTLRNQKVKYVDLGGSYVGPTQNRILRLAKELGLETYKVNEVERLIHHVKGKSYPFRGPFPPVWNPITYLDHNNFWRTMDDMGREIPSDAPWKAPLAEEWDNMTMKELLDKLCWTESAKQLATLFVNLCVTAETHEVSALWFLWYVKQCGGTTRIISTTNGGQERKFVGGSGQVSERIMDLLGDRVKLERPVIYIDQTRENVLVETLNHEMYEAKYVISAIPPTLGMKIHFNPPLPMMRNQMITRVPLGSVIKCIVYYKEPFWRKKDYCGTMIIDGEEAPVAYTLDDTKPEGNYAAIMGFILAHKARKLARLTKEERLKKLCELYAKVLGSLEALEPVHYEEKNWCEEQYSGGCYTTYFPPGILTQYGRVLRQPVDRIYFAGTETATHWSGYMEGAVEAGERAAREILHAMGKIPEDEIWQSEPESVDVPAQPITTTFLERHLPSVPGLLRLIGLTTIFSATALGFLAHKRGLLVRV

[3] = biological target: T2, Amine oxidase [flavin-containing] A (Homo sapiens, UniProt P21397); assay: Inhibition of human recombinant MAOA expressed in baculovirus-infected BTI insect cells assessed as conversion of p-tyramine into p-hydroxyphenyl-acetaldehyde at 100 uM after 15 mins by fluorimetric assay; conditions: 0.25 h
T2 sequence (P21397 whole entry): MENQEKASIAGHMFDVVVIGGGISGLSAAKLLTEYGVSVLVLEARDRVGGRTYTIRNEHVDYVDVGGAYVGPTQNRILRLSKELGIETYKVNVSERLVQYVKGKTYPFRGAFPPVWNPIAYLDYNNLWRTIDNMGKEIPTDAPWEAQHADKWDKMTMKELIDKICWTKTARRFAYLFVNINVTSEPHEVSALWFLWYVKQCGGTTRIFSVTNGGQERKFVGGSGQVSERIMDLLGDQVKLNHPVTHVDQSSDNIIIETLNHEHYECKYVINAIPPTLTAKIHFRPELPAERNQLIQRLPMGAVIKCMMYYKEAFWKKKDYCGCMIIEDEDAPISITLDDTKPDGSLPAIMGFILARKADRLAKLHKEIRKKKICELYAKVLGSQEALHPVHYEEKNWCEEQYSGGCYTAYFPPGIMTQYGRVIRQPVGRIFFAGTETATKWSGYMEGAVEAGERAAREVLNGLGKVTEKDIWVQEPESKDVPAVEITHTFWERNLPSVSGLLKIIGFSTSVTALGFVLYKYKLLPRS
Summary of the method: (§1)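 Recombinant hMAO-A or hMAO-B was adjusted to the same velocity (165 pmol p-tyramine/min; specific activity 150 nmol/min/mg for A, 22 for B). Enzyme and drug in 0.05 M sodium phosphate pH 7.4 were preincubated 15 min at 37 °C. Amplex Red, 1 U/mL HRP and 1 mM p-tyramine (final) were added, and resorufin fluorescence was read at 37 °C. Values were background-subtracted against enzyme-free blanks with vehicle controls.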

[4] = biological target: T1, Amine oxidase [flavin-containing] B; assay: Inhibition of human recombinant MAOB expressed in baculovirus-infected BTI insect cells assessed as using transformed p-tyramine at 100 uM after 15 mins by fluorimetric assay; conditions: 0.25 h; summary of the method: as §1

Ratio IC50 [1]	IC50 [2]	inhibition (INH) [3]	inhibition (INH) [4]	SMILES
> 2.3	42.7 µM	Not Active		COc1ccc(-c2c(O)c3cc(C)ccc3oc2=O)cc1Cl
		Not Active	Not Active	COc1ccc(-c2c(O)c3cc(Cl)ccc3oc2=O)cc1
		Not Active	Not Active	O=c1oc2ccccc2c(O)c1-c1ccccc1
> 1.4	69.6 µM	Not Active		COc1ccc(-c2c(O)c3ccccc3oc2=O)cc1
> 36	2.79 µM	Not Active		COc1ccc(-c2c(O)c3cc(Cl)ccc3oc2=O)cc1Cl
> 3.1	32 µM	Not Active		COc1ccc(-c2c(O)c3cc(C)ccc3oc2=O)cc1
		Not Active		COc1ccc(-c2c(O)c3ccccc3oc2=O)cc1Cl
